From ChEMBL document CHEMBL1153486, “Discovery of a class of potent gap-junction modifiers as novel antiarrhythmic agents” (Bioorg Med Chem Lett, 2009)
Calls of active or inactive are those of the source. The calls are words filed in the database; no cut-off is given here.

What was measured:
Mus musculus [1] = assay: Antiarrhythmic activity in calcium chloride-induced mouse arrhythmia model assessed as prolongation of time to conduct cardiac block at 10 pmol/kg, iv relative to control; assay type: functional, Heart
How it was run: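 Mice received an intravenous infusion of CaCl2 after IV test compound. The read-out was time to cardiac conduction block, expressed as percent increase over control. Values are means of at least three experiments with standard deviation.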

[2] = Stability in rat plasma after 3 hrs; assay type: ADME, cell-free; conditions: read-out: Stability
How it was run: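 Rat plasma incubation for 3 h; stability reported as percent of compound remaining.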

[3] = Tmax in CD1 mouse at 5 mg/kg, po; assay type: ADME, organism-based; design: dose 5 mg/kg, route oral; conditions: in vivo
How it was run: (§1)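 CD-1 mice were dosed IV at a nominal 1 mg/kg (actual 0.77 mg/kg or 1.6 mg/kg for some compounds) and PO at 5 mg/kg. Parameters were derived from mean drug concentration, N = 3 animals/time point.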

[4] = Volume of distribution at steady state in CD1 mouse at 1 mg/kg, iv; assay type: ADME, organism-based; design: dose 1 mg/kg, route intravenous; conditions: in vivo, read-out: Vdss; how it was run: as §1
[5] = Clearance in CD1 mouse at 1 mg/kg, iv; assay type: ADME, organism-based; design: dose 1 mg/kg, route intravenous; conditions: in vivo; how it was run: as §1
[6] = Inhibition of CYP450; assay type: ADME
[7] = Cmax in CD1 mouse at 5 mg/kg, po; assay type: ADME, organism-based; design: dose 5 mg/kg, route oral; conditions: in vivo; how it was run: as §1
Mus musculus [8] = assay: Antiarrhythmic activity in calcium chloride-induced mouse arrhythmia model assessed as prolongation of time to conduct cardiac block at 1 to 30 mg/kg, po relative to control; assay type: functional, organism-based; conditions: Heart
How it was run: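 Compounds were given orally at 1–30 mg/kg to mice, which then received an intravenous CaCl2 infusion. The read-out was prolongation of time to conduction block versus control.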

[9] = Oral bioavailability in CD1 mouse at 5 mg/kg; assay type: ADME, organism-based; conditions: in vivo; how it was run: as §1
[10] = Metabolic stability in human liver microsomes assessed as half life; assay type: ADME, Microsome
[11] = target: Voltage-gated inwardly rectifying potassium channel KCNH2 (Homo sapiens, UniProt Q12809); assay: Inhibition of human ERG
Voltage-gated inwardly rectifying potassium channel KCNH2, sequence (Q12809 whole entry): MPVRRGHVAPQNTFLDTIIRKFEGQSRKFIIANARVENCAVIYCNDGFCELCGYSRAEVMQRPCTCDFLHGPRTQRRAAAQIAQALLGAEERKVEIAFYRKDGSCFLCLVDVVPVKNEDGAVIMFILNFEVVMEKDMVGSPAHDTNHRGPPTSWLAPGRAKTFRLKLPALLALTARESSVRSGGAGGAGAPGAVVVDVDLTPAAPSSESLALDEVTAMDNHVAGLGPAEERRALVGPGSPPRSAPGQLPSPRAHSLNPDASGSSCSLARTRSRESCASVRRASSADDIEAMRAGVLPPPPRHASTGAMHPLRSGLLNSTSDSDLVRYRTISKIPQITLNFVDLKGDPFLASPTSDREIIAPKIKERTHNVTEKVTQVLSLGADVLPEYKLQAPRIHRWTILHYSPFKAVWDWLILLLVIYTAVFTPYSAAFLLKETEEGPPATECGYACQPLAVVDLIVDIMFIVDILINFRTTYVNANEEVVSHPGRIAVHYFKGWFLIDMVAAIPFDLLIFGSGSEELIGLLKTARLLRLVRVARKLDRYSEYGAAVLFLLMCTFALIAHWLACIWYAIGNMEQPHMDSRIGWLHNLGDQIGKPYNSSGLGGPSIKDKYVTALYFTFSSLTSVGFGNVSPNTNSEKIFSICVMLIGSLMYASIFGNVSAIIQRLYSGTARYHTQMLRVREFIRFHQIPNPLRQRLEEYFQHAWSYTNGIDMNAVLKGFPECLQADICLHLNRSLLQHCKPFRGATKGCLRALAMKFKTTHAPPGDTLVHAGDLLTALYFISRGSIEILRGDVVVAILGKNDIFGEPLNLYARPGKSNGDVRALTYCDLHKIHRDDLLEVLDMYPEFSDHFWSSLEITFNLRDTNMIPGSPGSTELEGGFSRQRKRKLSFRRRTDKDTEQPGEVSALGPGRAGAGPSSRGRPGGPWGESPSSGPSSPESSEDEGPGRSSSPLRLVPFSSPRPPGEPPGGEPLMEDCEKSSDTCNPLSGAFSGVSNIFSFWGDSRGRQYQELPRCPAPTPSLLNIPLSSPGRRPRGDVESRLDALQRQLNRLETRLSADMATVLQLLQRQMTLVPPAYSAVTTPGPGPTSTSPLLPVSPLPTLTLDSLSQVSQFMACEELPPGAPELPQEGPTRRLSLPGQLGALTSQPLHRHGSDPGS

[12] = Half life in CD1 mouse at 5 mg/kg, po; assay type: ADME, organism-based; design: dose 5 mg/kg, route oral; conditions: in vivo; how it was run: as §1
[13] = Half life in CD1 mouse at 1 mg/kg, iv; assay type: ADME, organism-based; design: dose 1 mg/kg, route intravenous; conditions: in vivo; how it was run: as §1
[14] = AUC in CD1 mouse at 5 mg/kg, po; assay type: ADME, organism-based; design: dose 5 mg/kg, route oral; conditions: plasma; how it was run: as §1
[15] = Metabolic stability in rat liver microsomes assessed as half life; assay type: ADME, Microsome
[16] = Half life in CD1 mouse at 5 mg/kg, po; conditions: in vivo
[17] = Tmax in CD1 mouse at 5 mg/kg, po; conditions: in vivo
[18] = Cmax in dog at 7.8 mg/kg, po; assay type: ADME, organism-based, Canis lupus familiaris; design: dose 7.8 mg/kg, route oral; conditions: in vivo
How it was run: (§2)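 Dogs were dosed IV at 1 mg/kg and PO at 5 mg/kg; one compound was given 2.3 mg/kg IV and 7.8 mg/kg oral. Values are means of at least three animals, or two animals where no SD is given.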

[19] = Half life in CD1 mouse at 1.6 mg/kg, iv; assay type: ADME, organism-based; design: dose 1.6 mg/kg, route intravenous; conditions: in vivo; how it was run: as §1
Mus musculus [20] = assay: Oral bioavailability in CD1 mouse at 1.6 mg/kg; assay type: ADME, organism-based; conditions: in vivo
[21] = Oral bioavailability in dog at 7.8 mg/kg; assay type: ADME, organism-based, Canis lupus familiaris; conditions: in vivo; how it was run: as §2
[22] = Volume of distribution at steady state in CD1 mouse at 1.6 mg/kg, iv; assay type: ADME, organism-based; design: dose 1.6 mg/kg, route intravenous; conditions: in vivo, read-out: Vdss; how it was run: as §1
[23] = Tmax in dog at 7.8 mg/kg, po; assay type: ADME, organism-based, Canis lupus familiaris; design: dose 7.8 mg/kg, route oral; conditions: in vivo
Mus musculus [24] = assay: AUC in CD1 mouse at 5 mg/kg, po; conditions: in vivo
[25] = AUC in dog at 7.8 mg/kg, po; assay type: ADME, organism-based, Canis lupus familiaris; design: dose 7.8 mg/kg, route oral; conditions: plasma; how it was run: as §2
[26] = Half life in dog at 2.3 mg/kg, iv; assay type: ADME, organism-based, Canis lupus familiaris; design: dose 2.3 mg/kg, route intravenous; conditions: in vivo; how it was run: as §2
[27] = Volume of distribution at steady state in dog at 2.3 mg/kg, iv; assay type: ADME, organism-based, Canis lupus familiaris; design: dose 2.3 mg/kg, route intravenous; conditions: in vivo, read-out: Vdss; how it was run: as §2
[28] = Cmax in CD1 mouse at 5 mg/kg, po; conditions: in vivo
[29] = Half life in dog at 7.8 mg/kg, po; assay type: ADME, organism-based, Canis lupus familiaris; design: dose 7.8 mg/kg, route oral; conditions: in vivo; how it was run: as §2
[30] = Clearance in dog at 2.3 mg/kg, iv; assay type: ADME, organism-based, Canis lupus familiaris; design: dose 2.3 mg/kg, route intravenous; conditions: in vivo; how it was run: as §2

CNC(=O)[C@@H]1C[C@@H](NC(=O)c2ccccc2)CN1C(=O)CN
Activity (Mus musculus [1]): 145% | remaining at 3 h [2]: 87%

CC(C)(C)OC(=O)NCC(=O)N1C[C@H](NC(=O)c2ccccc2)C[C@H]1C(=O)O
Activity (Mus musculus [1]): 156.2% | remaining at 3 h [2]: 100%

CC(=O)NCC(=O)N1C[C@H](NC(=O)c2ccccc2)C[C@H]1C(=O)O
Activity (Mus musculus [1]): 165.7% | Tmax [3]: 15 min | Vd [4]: 0.3 L/kg | clearance [5]: 24 mL/min/kg | Activity [6]: Not Active | Cmax [7]: 38 ng/mL | remaining at 3 h [2]: 100% | Activity (Mus musculus [8]): Active | bioavailability [9]: 2% | half-life [10]: > 30 min | Activity [11]: Not Active | half-life [12]: 72 min | half-life [13]: 18 min | AUC [14]: 66 ng·h/mL | half-life [15]: > 30 min

NCC(=O)N1C[C@H](NC(=O)c2ccccc2)C[C@H]1C(=O)NC1CCOCC1
Activity (Mus musculus [1]): 99.4% | remaining at 3 h [2]: 81%

CNCC(=O)N1C[C@H](NC(=O)c2ccccc2)C[C@H]1C(=O)O
Activity (Mus musculus [1]): 120.7% | remaining at 3 h [2]: 100%

NCC(=O)N1C[C@H](NC(=O)c2ccccc2)C[C@H]1C(N)=O
Activity (Mus musculus [1]): 193.2% | remaining at 3 h [2]: 27%

CN(C)CC(=O)N1C[C@H](NC(=O)c2ccccc2)C[C@H]1C(=O)O
Activity (Mus musculus [1]): 118.9% | remaining at 3 h [2]: 100%

O=CNCC(=O)N1C[C@H](NC(=O)c2ccccc2)C[C@H]1C(=O)O
Activity (Mus musculus [1]): 170.4% | half-life [16]: 84 min | Tmax [17]: 15 min | Cmax [18]: 737 ng/mL | Activity [6]: Not Active | half-life [19]: 24 min | F (Mus musculus [20]): 2% | remaining at 3 h [2]: 100% | bioavailability [21]: 13% | Activity (Mus musculus [8]): Active | Vd [22]: 0.2 L/kg | Tmax [23]: 84 min | half-life [10]: > 30 min | AUC (Mus musculus [24]): 144 ng·h/mL | Activity [11]: Not Active | AUC [25]: 3820 ng·h/mL | half-life [26]: 90 min | Vd [27]: 0.4 L/kg | half-life [15]: > 30 min | Cmax [28]: 89 ng/mL | half-life [29]: 372 min | clearance [30]: 5 mL/min/kg
